# Laboratory results published in ChEMBL document CHEMBL1156627, “Ring expanded nucleoside analogues inhibit RNA helicase and intracellular human immunodeficiency virus type 1 replication” (J Med Chem, 2008).
# The source made the active and inactive calls. No cut-off for these calls is given here.
# How the values were obtained:
# [1] = tested on: Human immunodeficiency virus 1; experiment: Inhibition of macrophage tropic HIV1 AD8 replication in monocyte-derived macrophages p24 capsid protein level at 25 uM after 5 days by ELISA; assay type: functional, organism-based
# Method in brief: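 Elutriated blood monocytes cultured 5–7 days in RPMI-1640 with 10% pooled human AB serum and M-CSF to give macrophages. Infected on day 5 with 100,000 RT counts of HIV-1 AD8 (stock from HeLa transfection) and treated with compound. Supernatants collected every 3 days for p24 ELISA. Three repeats.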
# [2] = tested on: Human immunodeficiency virus 1; experiment: Inhibition of HIV1 replication in human MT4 cells assessed as reduction in reverse transcriptase at 25 uM after 8 days by Western blotting; assay type: functional, organism-based
# Method in brief: (§1)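 MT4 cells (4 × 10^6, RPMI + 10% FBS) infected with 20,000 RT counts of NL4-3 (HeLa-transfection stock); compound added 4 hrs post-infection. Half the medium replaced every 2 days with drug-containing medium; supernatants collected every 2 days up to day 8 and assayed for RT activity (also p24 ELISA). Three independent experiments.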
# [3] = tested on: Human immunodeficiency virus 1; experiment: Inhibition of macrophage tropic HIV1 AD8 replication in monocyte-derived macrophages assessed as reduction in reverse transcriptase at 25 uM after 5 days by Western blotting; assay type: functional, organism-based
# Method in brief: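 Monocyte-derived macrophages from elutriated blood monocytes cultured 5–7 days in RPMI-1640 with 10% pooled human AB serum and M-CSF, then infected with 10^5 RT counts of M-tropic HIV-1 AD8 and treated with compound. Supernatants collected every 3 days for RT activity and p24 ELISA; three repeats.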
# [4] = tested on: Human immunodeficiency virus 1; experiment: Antiviral activity against HIV1 transfected in human HeLa cells assessed as reduction of p24 viral protein synthesis at 25 uM; assay type: functional, organism-based
# Method in brief: (§2)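 HeLa cells transfected with 2µg pNL4-3 proviral clone; compound 25 µM added 3 hrs post-transfection. Lysates prepared 24 hrs later; viral proteins detected by Western blotting with anti-HIV-1 patient IgG (hyperimmune patient serum).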
# [5] = tested on: Human immunodeficiency virus 1; experiment: Antiviral activity against HIV1 transfected in human HeLa cells assessed as reduction of p55 viral protein synthesis at 25 uM; assay type: functional, organism-based; method in brief: as §2
# [6] = tested on: Human immunodeficiency virus 1; experiment: Inhibition of HIV1 replication in human MT4 cells assessed as p24 capsid protein level at 25 uM after 8 days by ELISA; assay type: functional, organism-based
# Method in brief: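 NL4-3 virus stock made by HeLa transfection, titred by RT assay. 4 × 10^6 MT4 cells (RPMI, 10% FBS) infected with 20,000 RT counts; compound added 4 hrs post infection. Half the medium replaced every 2 days with fresh medium holding the same compound level. Supernatants taken every 2 days over 8 days for p24 ELISA. Three repeats.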
# [7] = molecular target: ATP-dependent RNA helicase DDX3X (Homo sapiens) (UniProt O00571); experiment: Inhibition of ATP dependent RNA unwinding activity of human RNA helicase DDX3
# Sequence of ATP-dependent RNA helicase DDX3X (Homo sapiens) (O00571 2-662 limits assumed): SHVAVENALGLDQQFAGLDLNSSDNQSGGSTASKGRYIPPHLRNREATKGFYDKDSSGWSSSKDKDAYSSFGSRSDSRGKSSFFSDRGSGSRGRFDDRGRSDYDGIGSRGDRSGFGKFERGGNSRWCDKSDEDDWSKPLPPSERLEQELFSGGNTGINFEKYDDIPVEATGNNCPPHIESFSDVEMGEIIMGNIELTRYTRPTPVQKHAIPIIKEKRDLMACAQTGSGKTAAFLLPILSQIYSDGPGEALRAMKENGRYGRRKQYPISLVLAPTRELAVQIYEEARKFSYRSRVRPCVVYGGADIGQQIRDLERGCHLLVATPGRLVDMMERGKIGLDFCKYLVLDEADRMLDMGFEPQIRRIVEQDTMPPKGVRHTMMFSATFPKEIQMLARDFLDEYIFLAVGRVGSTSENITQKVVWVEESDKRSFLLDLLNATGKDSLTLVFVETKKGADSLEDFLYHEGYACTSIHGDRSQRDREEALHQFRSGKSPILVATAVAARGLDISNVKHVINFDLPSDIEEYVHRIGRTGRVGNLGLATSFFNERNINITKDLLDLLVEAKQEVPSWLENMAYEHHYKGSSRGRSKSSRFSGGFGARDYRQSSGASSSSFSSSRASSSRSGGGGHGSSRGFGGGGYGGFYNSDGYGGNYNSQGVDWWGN
# Method in brief: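 Partially double-stranded RNA: 120-nt T3 transcript from KpnI-cut pBluescript hybridized (95 °C, 20 min) to complementary [α-32P]UTP-labelled T7 transcript from EcoRI-cut vector. Products resolved on 10% polyacrylamide gel, phosphorimaging.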
# Mus musculus = experiment: Toxicity in BALB/c mouse assessed as tissue necrosis at 0.2 to 200 uM, ip administered […] relative to control; assay type: organism-based; settings: in vivo, 840 h
# Method in brief: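 BALB/c mice, 8–10 weeks old, groups of 4, injected intraperitoneally twice weekly for 4 weeks with boluses calculated to give body distributions of 0.2, 2, 20 and 200 µM. Controls received saline or DMSO. Mice monitored 5 weeks in total, tail-vein blood weekly, then necropsy and multi-organ histology.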
# [8] = tested on: Human immunodeficiency virus 1; experiment: Inhibition of HIV1 replication in human MT4 cells assessed as reduction in reverse transcriptase production at 10 uM; assay type: functional, organism-based; method in brief: as §1
# MT4 = experiment: Cytotoxicity against human MT4 cells at 1 to 100 uM after 6 days by colorimetric assay relative to control; assay type: cell-based; settings: mt4, 144 h
# Method in brief: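 MT4 cells (4 × 10^6 in 2 ml, RPMI + 10% FBS) incubated with 1, 10 or 100 µM compound over 6 days; half the medium replaced every 2 days with fresh drug-containing medium. At each harvest 100 µl suspension incubated 2 hrs with WST-8, absorbance at 450 nm, compared with untreated cells.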
SMILES,Activity [1],Activity [2],Activity [3],Activity [4],Activity [5],Activity [6],Activity [7],Activity (Mus musculus),Activity [8],Activity (MT4)
CCCCCCCCCCCCCCCCCCNc1nc(=O)c2c(ncn2[C@@H]2C[C@@H](O)[C@H](CO)O2)c(=O)[nH]1,Active,Active,Active,Active,Active,Active,Active,Non-toxic,Active,Non-toxic
CCCCCCCCCCCCCCCCCCNc1nc(=O)c2ncn([C@@H]3O[C@H](CO)[C@@H](O)[C@H]3O)c2c(=O)[nH]1,Active,Active,Active,Active,Active,Active,Active,Non-toxic,Active,Non-toxic
